SMILES strings stand for the structures.

Experimental findings from ChEMBL document CHEMBL1687700, “Discovery of an Orally Efficacious Imidazo[5,1-f][1,2,4]triazine Dual Inhibitor of IGF-1R and IR” (ACS Med Chem Lett, 2010) are described below.

The nature of data set [1]: Volume of distribution at steady state in CD-1 mouse at 5 mg/kg, iv administered as single dose. Details: dose 5 mg/kg, route intravenous. The data set is classed as ADME, organism-based. To be noted: in vivo, read-out: Vdss.
The nature of data set [2]: (§1) Oral bioavailability in CD-1 mouse at 25 mg/kg, po administered as single dose. To be noted: CD-1, mouse, in vivo. It is filed as ADME, organism-based.
Data set [3] is described as follows: Permeability of the compound by PAMPA assay at pH 5.0. The data set is classed as ADME. The following applies: read-out: permeability. The procedure, abridged:
(§2)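 Parallel artificial membrane permeability assay run at pH 5.0 and pH 7.4; permeability reported in nm/s.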

Data set [4] in a line: Permeability of the compound by PAMPA assay at pH 7.4. The data set is classed as ADME. The following applies: read-out: permeability. A digest of the protocol:
as §2

Data set [5] is described as follows: Cmax in CD-1 mouse plasma at 25 mg/kg, po administered as single dose. It is filed as ADME, organism-based. Details: dose 25 mg/kg, route oral.
A short description of data set [6]: Clearance in CD-1 mouse at 5 mg/kg, iv administered as single dose. It is filed as ADME, organism-based. Details: dose 5 mg/kg, route intravenous. To be noted: in vivo.
Data set [7] in a line: Extraction ratio of hepatic clearance to hepatic blood flow in mouse microsomes. The data set is classed as ADME, Microsome. The following applies: liver microsomes.
Data set [8] has as its target Insulin-like growth factor 1 receptor (Homo sapiens, UniProt P08069). The experiment in a line: Inhibition of auto-phosphorylation of human IGF1R expressed in mouse NIH-3T3 cells after 2 hrs by luminometry. It is filed as cell-based, NIH3T3.
The nature of data set [9]: Clearance in Sprague-Dawley rat at 5 mg/kg, iv administered as single dose. The data set is classed as ADME, organism-based. Set-up: dose 5 mg/kg, route intravenous. To be noted: in vivo. The procedure, abridged:
(§3)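 Single 5 mg/kg iv dose used to derive clearance and Vss; median values reported per species (female rat, male rhesus monkey).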

Data set [10] in a line: Cmax in Sprague-Dawley rat at 25 mg/kg, po administered as single dose. The following applies: in vivo. The data set is classed as ADME, organism-based. Set-up: dose 25 mg/kg, route oral.
In a further data set the test system is Mus musculus. The description is as §1. The following applies: mouse, in vivo. The data set is classed as ADME, organism-based.
Data set [11] is described as follows: Oral bioavailability in Sprague-Dawley rat at 25 mg/kg administered as single dose. To be noted: in vivo. It is filed as ADME, organism-based.
Data set [12] can be described thus: Antiproliferative activity against human GEO cells expressing IR assessed as intracellular ATP content after 3 days by Cell Titre-Glo luminescent assay. The data set is classed as functional, cell-based. To be noted: 72 h.
The target in the next data set is T1, Cytochrome P450 1A2 (Homo sapiens, UniProt P05177).
T1 sequence (P05177 whole entry): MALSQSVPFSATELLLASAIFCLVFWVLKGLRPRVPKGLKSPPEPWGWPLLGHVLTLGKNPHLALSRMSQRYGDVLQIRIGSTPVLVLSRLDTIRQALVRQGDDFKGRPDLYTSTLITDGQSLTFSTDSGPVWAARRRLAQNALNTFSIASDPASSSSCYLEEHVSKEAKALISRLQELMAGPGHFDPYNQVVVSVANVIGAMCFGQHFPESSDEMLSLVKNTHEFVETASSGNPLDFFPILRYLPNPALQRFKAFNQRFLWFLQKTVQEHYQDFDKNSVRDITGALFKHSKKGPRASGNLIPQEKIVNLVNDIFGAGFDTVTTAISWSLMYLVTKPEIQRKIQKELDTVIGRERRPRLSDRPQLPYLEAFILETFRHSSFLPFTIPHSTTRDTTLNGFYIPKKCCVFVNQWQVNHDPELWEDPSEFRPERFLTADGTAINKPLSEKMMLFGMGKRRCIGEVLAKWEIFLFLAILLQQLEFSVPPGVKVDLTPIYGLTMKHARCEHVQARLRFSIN
Nature of the data set: Inhibition of CYP1A2. The data set is classed as ADME.

Another data set addresses Insulin receptor (Homo sapiens, UniProt P06213). Nature of the data set: Inhibition of auto-phosphorylation of human IR expressed in human HepG2 cells after 2 hrs by luminometry. It is filed as cell-based.
For a further data set, the target named is Cytochrome P450 3A4 (Homo sapiens, UniProt P08684). The experiment in a line: Inhibition of CYP3A4. It is filed as ADME.
Chain of Cytochrome P450 3A4 (P08684 whole entry): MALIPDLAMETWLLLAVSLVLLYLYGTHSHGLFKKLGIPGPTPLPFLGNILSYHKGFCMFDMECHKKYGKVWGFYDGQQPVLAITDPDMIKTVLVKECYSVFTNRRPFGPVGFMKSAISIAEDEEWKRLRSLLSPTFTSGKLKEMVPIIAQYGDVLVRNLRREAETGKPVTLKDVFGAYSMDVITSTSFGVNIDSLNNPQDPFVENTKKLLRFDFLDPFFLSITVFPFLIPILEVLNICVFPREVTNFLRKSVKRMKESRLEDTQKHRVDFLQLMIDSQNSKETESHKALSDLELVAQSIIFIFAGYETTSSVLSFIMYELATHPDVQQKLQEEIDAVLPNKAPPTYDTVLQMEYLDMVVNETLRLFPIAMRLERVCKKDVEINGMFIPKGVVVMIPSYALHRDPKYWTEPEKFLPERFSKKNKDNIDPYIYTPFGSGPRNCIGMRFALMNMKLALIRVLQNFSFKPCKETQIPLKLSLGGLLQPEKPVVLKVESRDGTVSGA
Data set [13] is described as follows: Antiproliferative activity against human GEO cells expressing IGF-1R assessed as intracellular ATP content after 3 days by Cell Titre-Glo luminescent assay. The data set is classed as functional, cell-based. To be noted: 72 h.
Data set [14] in a line: Genotoxicity in Salmonella Typhimurium by Ames test in presence of S9 liver microsomes. It is filed as toxicity, Microsome. The following applies: salmonella enterica subsp. enterica serovar typhimurium.
The nature of data set [15]: Volume of distribution at steady state in Sprague-Dawley rat at 5 mg/kg, iv administered as single dose. The data set is classed as ADME, organism-based. Set-up: dose 5 mg/kg, route intravenous. The following applies: in vivo, read-out: Vdss. A digest of the protocol: as §3
A short description of data set [16]: Extraction ratio of hepatic clearance to hepatic blood flow in human microsomes. The following applies: liver microsomes. The data set is classed as ADME, Microsome.
A further data set is filed under the species Rattus norvegicus. The experiment in a line: Toxicity in rat after 14 days. It is filed as organism-based. To be noted: in vivo, 336 h.
Data set [17] is described as follows: AUC in Sprague-Dawley rat at 25 mg/kg, po administered as single dose. The data set is classed as ADME, organism-based. Set-up: dose 25 mg/kg, route oral. The following applies: plasma. The procedure, abridged:
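Single oral dose of 25 mg/kg, given as the free base in 50:50 PEG-400:25 mM tartaric acid, to female rats. Plasma AUC (ng h/mL) is reported as the median. Clearance parameters come from a separate 5 mg/kg iv dose.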

Data set [18] is described as follows: Genotoxicity in Salmonella Typhimurium by Ames test in absence of S9 liver microsomes. The following applies: salmonella enterica subsp. enterica serovar typhimurium. The data set is classed as toxicity, Microsome.
In another data set the target is Cytochrome P450 2D6 (Homo sapiens, UniProt P10635). Nature of the data set: Inhibition of CYP2D6. The data set is classed as ADME.
Chain of Cytochrome P450 2D6 (P10635 whole entry): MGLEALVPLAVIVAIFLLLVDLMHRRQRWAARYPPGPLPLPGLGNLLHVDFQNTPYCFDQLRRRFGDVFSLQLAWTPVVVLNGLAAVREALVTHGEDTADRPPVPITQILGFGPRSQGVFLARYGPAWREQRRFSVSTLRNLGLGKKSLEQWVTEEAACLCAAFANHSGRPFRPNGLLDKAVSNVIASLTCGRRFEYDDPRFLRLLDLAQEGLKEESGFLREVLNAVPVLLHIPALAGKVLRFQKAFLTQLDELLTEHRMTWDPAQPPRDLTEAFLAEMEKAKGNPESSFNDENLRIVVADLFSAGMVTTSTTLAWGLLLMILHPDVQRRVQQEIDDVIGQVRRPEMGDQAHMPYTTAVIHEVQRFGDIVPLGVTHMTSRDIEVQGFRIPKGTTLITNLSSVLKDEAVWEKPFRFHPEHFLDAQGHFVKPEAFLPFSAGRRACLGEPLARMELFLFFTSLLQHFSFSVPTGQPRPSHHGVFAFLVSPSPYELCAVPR

Chain of Insulin receptor (P06213 28-758 limits assumed): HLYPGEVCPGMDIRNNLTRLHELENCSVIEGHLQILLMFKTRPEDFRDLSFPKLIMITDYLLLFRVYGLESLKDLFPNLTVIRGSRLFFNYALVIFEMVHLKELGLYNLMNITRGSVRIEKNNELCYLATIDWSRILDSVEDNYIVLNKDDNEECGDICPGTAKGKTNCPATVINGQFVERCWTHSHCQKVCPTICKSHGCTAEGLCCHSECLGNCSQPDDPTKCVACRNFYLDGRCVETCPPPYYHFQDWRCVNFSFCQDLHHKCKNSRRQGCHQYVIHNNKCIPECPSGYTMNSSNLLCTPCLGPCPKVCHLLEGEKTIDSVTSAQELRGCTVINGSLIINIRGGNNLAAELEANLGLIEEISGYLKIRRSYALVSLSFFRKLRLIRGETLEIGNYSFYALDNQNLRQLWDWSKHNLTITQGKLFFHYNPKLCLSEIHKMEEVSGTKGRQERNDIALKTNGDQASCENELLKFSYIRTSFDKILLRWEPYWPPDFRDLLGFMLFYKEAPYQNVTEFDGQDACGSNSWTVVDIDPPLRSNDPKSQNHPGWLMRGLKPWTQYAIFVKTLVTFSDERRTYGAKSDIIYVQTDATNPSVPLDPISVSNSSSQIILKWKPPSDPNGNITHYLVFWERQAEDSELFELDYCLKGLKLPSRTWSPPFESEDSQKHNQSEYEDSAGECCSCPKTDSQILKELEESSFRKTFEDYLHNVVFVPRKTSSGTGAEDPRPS
Chain of Insulin receptor (P06213 763-1382 limits assumed): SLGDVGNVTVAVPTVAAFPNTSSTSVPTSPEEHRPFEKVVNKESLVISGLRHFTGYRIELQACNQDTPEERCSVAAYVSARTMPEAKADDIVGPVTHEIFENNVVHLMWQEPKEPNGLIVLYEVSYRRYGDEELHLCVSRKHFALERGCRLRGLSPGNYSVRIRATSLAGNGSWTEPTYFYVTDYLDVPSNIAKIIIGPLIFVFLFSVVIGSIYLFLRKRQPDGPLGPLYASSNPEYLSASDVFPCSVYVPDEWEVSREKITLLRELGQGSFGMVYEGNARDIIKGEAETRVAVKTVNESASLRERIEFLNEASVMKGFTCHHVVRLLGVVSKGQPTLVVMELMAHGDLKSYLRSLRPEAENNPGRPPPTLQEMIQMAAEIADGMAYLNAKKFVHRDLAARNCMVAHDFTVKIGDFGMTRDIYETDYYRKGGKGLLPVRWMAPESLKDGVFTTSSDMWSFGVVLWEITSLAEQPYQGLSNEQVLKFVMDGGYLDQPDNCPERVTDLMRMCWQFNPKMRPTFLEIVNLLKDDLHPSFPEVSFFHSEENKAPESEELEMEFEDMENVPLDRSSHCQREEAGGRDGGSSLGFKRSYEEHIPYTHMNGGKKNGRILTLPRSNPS
Chain of Insulin-like growth factor 1 receptor (P08069 31-736 limits assumed): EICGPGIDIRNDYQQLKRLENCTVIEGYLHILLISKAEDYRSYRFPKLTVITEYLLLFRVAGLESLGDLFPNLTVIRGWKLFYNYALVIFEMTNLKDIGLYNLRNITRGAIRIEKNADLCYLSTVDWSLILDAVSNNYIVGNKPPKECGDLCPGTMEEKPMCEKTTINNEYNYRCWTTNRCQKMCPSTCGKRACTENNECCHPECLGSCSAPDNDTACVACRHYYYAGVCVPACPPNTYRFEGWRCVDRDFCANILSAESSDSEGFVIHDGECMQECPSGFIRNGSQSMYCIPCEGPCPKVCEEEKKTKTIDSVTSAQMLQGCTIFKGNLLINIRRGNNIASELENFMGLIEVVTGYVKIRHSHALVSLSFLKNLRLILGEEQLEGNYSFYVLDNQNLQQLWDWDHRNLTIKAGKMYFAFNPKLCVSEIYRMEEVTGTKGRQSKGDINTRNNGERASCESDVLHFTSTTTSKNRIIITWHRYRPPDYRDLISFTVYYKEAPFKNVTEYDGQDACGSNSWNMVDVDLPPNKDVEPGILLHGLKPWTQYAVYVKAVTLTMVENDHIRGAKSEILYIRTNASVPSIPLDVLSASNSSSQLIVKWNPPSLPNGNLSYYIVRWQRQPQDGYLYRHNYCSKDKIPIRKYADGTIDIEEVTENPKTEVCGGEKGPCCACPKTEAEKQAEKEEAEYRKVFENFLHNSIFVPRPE
Chain of Insulin-like growth factor 1 receptor (P08069 741-1367 limits assumed): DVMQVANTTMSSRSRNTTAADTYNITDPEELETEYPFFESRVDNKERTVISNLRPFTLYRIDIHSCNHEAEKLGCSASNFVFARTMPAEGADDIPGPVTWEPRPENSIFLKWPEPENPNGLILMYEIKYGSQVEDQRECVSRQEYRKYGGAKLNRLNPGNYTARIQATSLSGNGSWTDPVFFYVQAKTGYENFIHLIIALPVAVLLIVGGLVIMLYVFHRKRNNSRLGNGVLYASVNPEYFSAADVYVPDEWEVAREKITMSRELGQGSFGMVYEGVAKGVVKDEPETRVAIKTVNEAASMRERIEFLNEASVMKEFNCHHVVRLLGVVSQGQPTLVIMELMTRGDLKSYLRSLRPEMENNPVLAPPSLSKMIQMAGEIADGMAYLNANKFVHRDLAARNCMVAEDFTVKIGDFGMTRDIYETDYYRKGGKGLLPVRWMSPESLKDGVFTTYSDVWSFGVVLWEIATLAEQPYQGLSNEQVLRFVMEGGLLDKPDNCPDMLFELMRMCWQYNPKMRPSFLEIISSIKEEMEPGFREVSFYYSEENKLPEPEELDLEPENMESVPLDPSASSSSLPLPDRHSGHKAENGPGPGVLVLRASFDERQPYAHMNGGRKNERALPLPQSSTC

As to `CN1CCN([C@H]2C[C@@H](c3nc(-c4ccc5ccc(-c6ccccc6)nc5c4F)c4c(N)ncnn43)C2)CC1`, the Vd in data set [1] is 4.9 L/kg. Moreover, the bioavailability in [2] was found to be 27%. The Papp in data set [3] was determined as 14.5 ×10⁻⁶ cm/s; in [4] it was 67.2 ×10⁻⁶ cm/s. Besides, the Cmax in [5] was found to be 1.9 µM. This compound came in with a clearance in [6] of 21 mL/min/kg.

Take `C[C@]1(O)C[C@@H](c2nc(-c3ccc4ccc(-c5ccccc5)nc4c3F)c3c(N)ncnn32)C1`: the hepatic extraction ratio in [7] stood at 0.43; in [16], 0.55. For the same compound, the IC50 was 17 nM in data set [8]; above 25000 nM against Cytochrome P450 1A2; 76 nM against Insulin receptor; above 25000 nM on Cytochrome P450 3A4; above 25000 nM on Cytochrome P450 2D6. Further, the clearance in data set [9] and in data set [6] was 4 mL/min/kg throughout. The Vd in data set [1] amounted to 1 L/kg; in [15], 0.97 L/kg. The Cmax in data set [10] was found to be 11.3 µM; in data set [5], 20.5 µM. The F in the data set on Mus musculus worked out at 162%. In addition, the bioavailability in data set [11] was found to be 64%. The EC50 in [12] and in [13] was 130 nM in each case. For the same compound, the Activity result (in data set [14]; in the data set listed under Rattus norvegicus; in [18]) was “Non-toxic” throughout. This compound also yielded an AUC in [17] of 62400 ng·h/mL. Moreover, the Papp in data set [3] came to 109 ×10⁻⁶ cm/s; in data set [4], 110 ×10⁻⁶ cm/s.
